PMC4575845 (Journal of biomolecular screening, 2015)
In brackets after ≈: the same amount, converted by molar mass. Entries after “also recorded” stand apart in the source; their conditions may differ.

Assays:
P. aeruginosa GluRS [1] = target: T1, P. aeruginosa GluRS (Pseudomonas aeruginosa, UniProt Q9XCL6); experiment: SPA-based tRNA aminoacylation assay; assay type: biochemical
T1 sequence (Q9XCL6 1-494): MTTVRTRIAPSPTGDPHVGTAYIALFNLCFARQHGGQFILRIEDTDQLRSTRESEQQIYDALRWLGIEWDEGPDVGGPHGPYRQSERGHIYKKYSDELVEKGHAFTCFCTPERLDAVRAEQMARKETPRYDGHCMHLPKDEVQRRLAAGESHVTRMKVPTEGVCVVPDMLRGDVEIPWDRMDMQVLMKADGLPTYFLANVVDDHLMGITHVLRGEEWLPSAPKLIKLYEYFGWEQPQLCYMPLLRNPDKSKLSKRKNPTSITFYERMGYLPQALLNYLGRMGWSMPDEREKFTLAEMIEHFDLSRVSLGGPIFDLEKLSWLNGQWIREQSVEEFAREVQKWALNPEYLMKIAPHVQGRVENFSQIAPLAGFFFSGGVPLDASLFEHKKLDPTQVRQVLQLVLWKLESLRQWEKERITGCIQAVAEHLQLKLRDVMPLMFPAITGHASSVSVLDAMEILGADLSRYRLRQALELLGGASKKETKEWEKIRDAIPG
Summary of the method: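 P. aeruginosa GluRS was expressed in E. coli Rosetta 2(DE3) from pET101 and Ni-NTA purified. Final mix: 50 mM Tris-HCl pH 7.5, 8 mM MgCl2, 1.25 mM ATP, 1 mM spermine, 1 mM DTT, 100 µM [3H]Glu, 0.1 µM enzyme. Compound (200–0.4 µM) preincubated 15 min ambient; E. coli tRNA (0.75 µM tRNAGlu) added; 1 h 37 °C; EDTA stop. Poly-L-lysine yttrium silicate SPA beads (citrate pH 2.0), 1 h RT, scintillation count.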

[2] = system: Enterococcus faecalis (ATCC 29212); experiment: Broth microdilution MIC; assay type: cell-based; details: ATCC29212
[3] = system: Streptococcus pneumonia (ATCC 49619); experiment: Broth microdilution MIC; assay type: cell-based; details: Streptococcus pneumoniae, ATCC49619
E. faecalis = experiment: Time-kill study; assay type: cell-based, Enterococcus faecalis; details: 4x MIC, 0-24 h
Summary of the method: (§1)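 Time-kill per CLSI M26-A, with compound at 4× MIC (broth microdilution MIC per CLSI M7-A7). Medium: Brain Heart Infusion or Trypticase Soy Broth, with or without 3% lysed horse blood. Viable counts by plating for CFU at 0, 2, 4, 6 and 24 h versus compound-free control cultures.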

S. pneumoniae = experiment: Time-kill study; assay type: cell-based, Streptococcus pneumoniae; details: 4x MIC
Summary of the method: as §1

NIH/3T3 cells = experiment: MTT in vitro cytotoxicity test; assay type: cell-based; details: 25–800 µg/mL, 24 h
P. aeruginosa GluRS [4] = target: T1, P. aeruginosa GluRS; experiment: Binding mode assay; assay type: biochemical; details: for mode of inhibition with respect to ATP: IC50 at ATP 25-1000 µM, Glu 100 µM; for mode of inhibition with respect to Glu: IC50 at Glu 25-300 µM, ATP held constant
Summary of the method: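 IC50 by the same SPA aminoacylation assay, with 0.05 µM P. aeruginosa GluRS and compound at 200–0.4 µM final, preincubated 15 min RT. Started with E. coli tRNA (0.75 µM tRNAGlu), 1 h at 37 °C, EDTA stop. DMSO-only positive controls. ATP series 25–1000 µM at 100 µM Glu. Glu series 25–300 µM at constant saturating ATP. Sigmoidal dose–response fit; mode inferred from IC50 change versus substrate level.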

[5] = system: Staphylococcus aureus (ATCC 29213); experiment: Broth microdilution MIC; assay type: cell-based; details: ATCC29213
S. aureus = experiment: Time-kill study; assay type: cell-based, Staphylococcus aureus; details: 4x MIC

SMILES	IC50 (P. aeruginosa GluRS [1]) [µM]	MIC [2] [µg/mL]	MIC [3] [µg/mL]	bacteriostatic or bactericidal (E. faecalis)	decrease in colony-forming units (CFUs) compared to the control (E. faecalis)	bacteriostatic or bactericidal (S. pneumoniae; 0-24 h)	decrease in colony-forming units (CFUs) compared to the control (S. pneumoniae; 0-24 h)	cytotoxicity (MTT) (NIH/3T3 cells)	mode of inhibition with respect to ATP (P. aeruginosa GluRS [4])	mode of inhibition with respect to Glu (P. aeruginosa GluRS [4])	MIC [5] [µg/mL]	inhibition of growth in time-kill (S. pneumoniae; all times tested)	bacteriostatic or bactericidal (S. aureus; 0-24 h)	regrowth in time-kill (S. aureus; at 24 h)
O=C(Nc1ccc(-c2cc(C(F)(F)F)nn2-c2ccccc2)cc1)Nc1ccc(F)cc1F [BT_03F04, 1-(2,4-difluorophenyl)-3-{4-[1-phenyl-3-(trifluoromethyl)-1H-pyrazol-5-yl]phenyl}urea]	21.9	2 (≈ 4.36 µM)	8 (≈ 17.5 µM)	bacteriostatic	2–3 log10	bacteriostatic	2–3 log10	not observed to be toxic	noncompetitive	noncompetitive	–	–	–	–
CC1(C)SC(=S)N(/N=C/C=C/c2ccc([N+](=O)[O-])o2)C1N(O)C(=O)Nc1cccc(Cl)c1 (centres unmarked) [BT_04B09, 3-(3-chlorophenyl)-1-(5,5-dimethyl-3-{(E)-[(2E)-3-(5-nitrofuran-2-yl)prop-2-en-1-ylidene]amino}-2-thioxo-1,3-thiazolidin-4-yl)-1-hydroxyurea]	24.9	–	32 (≈ 64.5 µM)	–	–	bactericidal	–	not observed to be toxic	noncompetitive; also recorded: remain constant	competitive	32 (≈ 64.5 µM)	completely	bactericidal	some regrowth
